In experiment [1] the test system is Enterococcus faecalis. The experiment in a line: In vitro antibacterial activity against Enterococcus faecalis C6291 (E. f. 1). It is filed as functional. A digest of the protocol: (§1)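 MIC by agar dilution on Mueller–Hinton agar, inoculum 10⁴ CFU/spot. Reported in μg/mL.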
The test system of experiment [2] is Enterococcus faecalis. The experiment in a line: In vitro antibacterial activity against Enterococcus faecalis C6301 (E. f. 1). It is filed as functional. A digest of the protocol:
as §1

Experiment [3] relates to Staphylococcus epidermidis. Put plainly: In vitro antibacterial activity against Staphylococcus epidermis ATCC 1228. It is filed as functional. A digest of the protocol: as §1
Experiment [4] deals with Staphylococcus epidermidis. The experiment in a line: In vitro antibacterial activity against Staphylococcus epidermis C2235. It is filed as functional. A digest of the protocol:
as §1

In experiment [5] the test system is Staphylococcus aureus. The experiment in a line: In vitro antibacterial activity against Staphylococcus aureus. It is filed as functional.
Experiment [6] has as its system Staphylococcus aureus. Put plainly: In vitro antibacterial activity against ciprofloxacin-resistant Staphylococcus aureus (CRSA). It is filed as functional.
Experiment [7] relates to Staphylococcus aureus. The experiment in a line: In vitro antibacterial activity against methicillin-resistant Staphylococcus aureus (MRSA). It is filed as functional.
The test system of experiment [8] is Staphylococcus aureus. The experiment in a line: In vitro antibacterial against methicillin-susceptible Staphylococcus aureus (MSSA). It is filed as functional.
Experiment [9] concerns Streptococcus pyogenes. Put plainly: In vitro antibacterial activity against Streptococcus pyogenes C6003.
The test system of experiment [10] is Streptococcus pyogenes. Put plainly: In vitro antibacterial activity against Streptococcus pyogenes ATTCC8668.
In a further experiment the test system is Enterococcus faecium. The experiment in a line: In vitro antibacterial activity against vancomycin-resistant Enterococcus faecium C6487.

≈ marks a conversion by molar mass, not a printed value.

As a reminder, the MIC is the least concentration at which growth counts as inhibited. A lower MIC goes with greater potency. As for `CCOC(=O)C(C)=C1CCN(c2ccc(N3C[C@H](CNC(C)=O)OC3=O)cc2F)CC1`, the MIC with Enterococcus faecalis [1] is 8 µg/mL (≈ 18.5 µM); against Enterococcus faecalis [2] it was 8 µg/mL (≈ 18.5 µM); in experiment [3], 4 µg/mL (≈ 9.23 µM); in experiment [4], 8 µg/mL (≈ 18.5 µM); with Staphylococcus aureus [5] it was 16 µg/mL (≈ 36.9 µM); in the experiment on Staphylococcus aureus [6], 8 µg/mL (≈ 18.5 µM). Further, the MIC was found to be 8 µg/mL (≈ 18.5 µM) against Staphylococcus aureus [7]; 16 µg/mL (≈ 36.9 µM) with Staphylococcus aureus [8]; 16 µg/mL (≈ 36.9 µM) in the experiment with Streptococcus pyogenes [9]; 4 µg/mL (≈ 9.23 µM) against Streptococcus pyogenes [10]; 8 µg/mL (≈ 18.5 µM) in the experiment with Enterococcus faecium.
Take `CC(=O)NC[C@H]1CN(c2ccc(N3CCC(=Cc4cc(-c5cccs5)no4)CC3)c(F)c2)C(=O)O1`: the MIC came out at 16 µg/mL (≈ 32.2 µM) in the experiment on Enterococcus faecalis [1]; 16 µg/mL (≈ 32.2 µM) in the experiment with Enterococcus faecalis [2]; 4 µg/mL (≈ 8.06 µM) in experiment [3]; 8 µg/mL (≈ 16.1 µM) in experiment [4]; 32 µg/mL (≈ 64.4 µM) with Staphylococcus aureus [5]; 16 µg/mL (≈ 32.2 µM) in the experiment on Staphylococcus aureus [6]. Moreover, the MIC against Staphylococcus aureus [7] was determined as 16 µg/mL (≈ 32.2 µM); in the experiment with Staphylococcus aureus [8], 16 µg/mL (≈ 32.2 µM); against Streptococcus pyogenes [9] it was 16 µg/mL (≈ 32.2 µM); against Streptococcus pyogenes [10], 2 µg/mL (≈ 4.03 µM); against Enterococcus faecium it was 16 µg/mL (≈ 32.2 µM).
`C/C(S)=N/C[C@H]1CN(c2ccc(N3CCC(=CC#N)CC3)c(F)c2)C(=O)O1`: the MIC in the experiment with Enterococcus faecalis [1] was found to be 1 µg/mL (≈ 2.57 µM); with Enterococcus faecalis [2], 1 µg/mL (≈ 2.57 µM); in experiment [3], 0.5 µg/mL (≈ 1.29 µM); in experiment [4] it was 0.5 µg/mL (≈ 1.29 µM); against Staphylococcus aureus [5] it was 2 µg/mL (≈ 5.15 µM); against Staphylococcus aureus [6], 2 µg/mL (≈ 5.15 µM). The MIC in the experiment with Staphylococcus aureus [7] stood at 2 µg/mL (≈ 5.15 µM); with Staphylococcus aureus [8], 2 µg/mL (≈ 5.15 µM); in the experiment on Streptococcus pyogenes [9] it was 0.25 µg/mL (≈ 0.644 µM); in the experiment on Streptococcus pyogenes [10], 0.5 µg/mL (≈ 1.29 µM); against Enterococcus faecium, 0.5 µg/mL (≈ 1.29 µM).
Turning to `CCOC(=O)C=C1CCN(c2ccc(N3C[C@H](CNC(C)=O)OC3=O)cc2F)CC1`, the MIC came out at 8 µg/mL (≈ 19.1 µM) in the experiment on Enterococcus faecalis [1]; 8 µg/mL (≈ 19.1 µM) in the experiment with Enterococcus faecalis [2]; 4 µg/mL (≈ 9.54 µM) in [3]; 8 µg/mL (≈ 19.1 µM) in experiment [4]; 16 µg/mL (≈ 38.1 µM) in the experiment with Staphylococcus aureus [5]; 8 µg/mL (≈ 19.1 µM) against Staphylococcus aureus [6]. Further, the minimum inhibitory concentration (MIC) with Staphylococcus aureus [7] worked out at 8 µg/mL (≈ 19.1 µM); against Staphylococcus aureus [8], 16 µg/mL (≈ 38.1 µM); in the experiment on Streptococcus pyogenes [9] it was 8 µg/mL (≈ 19.1 µM); with Streptococcus pyogenes [10], 2 µg/mL (≈ 4.77 µM); in the experiment on Enterococcus faecium, 8 µg/mL (≈ 19.1 µM).
With `CC(=O)NC[C@H]1CN(c2ccc(N3CCC(=C(C)C#N)CC3)c(F)c2)C(=O)O1`, the MIC in the experiment with Enterococcus faecalis [1] turned out to be 2 µg/mL (≈ 5.18 µM); with Enterococcus faecalis [2], 2 µg/mL (≈ 5.18 µM); in experiment [3] it was 0.5 µg/mL (≈ 1.29 µM); in experiment [4] it was 2 µg/mL (≈ 5.18 µM); in the experiment on Staphylococcus aureus [5], 2 µg/mL (≈ 5.18 µM); with Staphylococcus aureus [6], 2 µg/mL (≈ 5.18 µM). The MIC against Staphylococcus aureus [7] is 2 µg/mL (≈ 5.18 µM); with Staphylococcus aureus [8], 2 µg/mL (≈ 5.18 µM); against Streptococcus pyogenes [9] it was 2 µg/mL (≈ 5.18 µM); against Streptococcus pyogenes [10], 0.5 µg/mL (≈ 1.29 µM); with Enterococcus faecium it was 1 µg/mL (≈ 2.59 µM).
As to `CC(=O)NC[C@H]1CN(c2ccc(N3CCC(=CC(C)OC(C)=O)CC3)c(F)c2)C(=O)O1` (some centres not stated), the MIC against Enterococcus faecalis [1] amounted to 8 µg/mL (≈ 18.5 µM); with Enterococcus faecalis [2], 8 µg/mL (≈ 18.5 µM); in [3] it was 2 µg/mL (≈ 4.61 µM); in experiment [4] it was 8 µg/mL (≈ 18.5 µM); with Staphylococcus aureus [5] it was 16 µg/mL (≈ 36.9 µM); in the experiment on Staphylococcus aureus [6], 16 µg/mL (≈ 36.9 µM). Moreover, the MIC was 8 µg/mL (≈ 18.5 µM) in the experiment on Staphylococcus aureus [7]; 16 µg/mL (≈ 36.9 µM) in the experiment with Staphylococcus aureus [8]; 8 µg/mL (≈ 18.5 µM) in the experiment with Streptococcus pyogenes [9]; 0.25 µg/mL (≈ 0.577 µM) with Streptococcus pyogenes [10]; 4 µg/mL (≈ 9.23 µM) with Enterococcus faecium.
For the compound `CC(=O)NC[C@H]1CN(c2ccc(N3CC/C(=C(\C)C#N)C3)c(F)c2)C(=O)O1`, the MIC against Enterococcus faecalis [2] was 4 µg/mL (≈ 10.7 µM); in [3] it was 1 µg/mL (≈ 2.69 µM); in experiment [4] it was 1 µg/mL (≈ 2.69 µM); against Staphylococcus aureus [5] it was 1 µg/mL (≈ 2.69 µM); with Staphylococcus aureus [6], 1 µg/mL (≈ 2.69 µM); with Enterococcus faecium it was 2 µg/mL (≈ 5.37 µM).
Consider `CC(=O)NC[C@H]1CN(c2ccc(N3CCC(=CC(=O)[O-])CC3)c(F)c2)C(=O)O1.[Na+]`, for which the minimal inhibitory concentration (MIC) with Enterococcus faecalis [1] stood at 8 µg/mL; in the experiment on Enterococcus faecalis [2], 4 µg/mL; in experiment [3] it was 1 µg/mL; in experiment [4], 1 µg/mL; in the experiment on Staphylococcus aureus [5], 8 µg/mL; with Staphylococcus aureus [6], 8 µg/mL. Moreover, the MIC turned out to be 4 µg/mL in the experiment with Staphylococcus aureus [7]; 8 µg/mL against Staphylococcus aureus [8]; 8 µg/mL against Streptococcus pyogenes [9]; 2 µg/mL against Streptococcus pyogenes [10]; 8 µg/mL with Enterococcus faecium.
Consider `CC(=O)NC[C@H]1CN(c2ccc(N3CC/C(=C/C#N)C3)c(F)c2)C(=O)O1`, for which the MIC with Enterococcus faecalis [2] was 1 µg/mL (≈ 2.79 µM); in experiment [3], 0.5 µg/mL (≈ 1.4 µM); with Staphylococcus aureus [5] it was 0.5 µg/mL (≈ 1.4 µM); in the experiment with Staphylococcus aureus [6], 0.5 µg/mL (≈ 1.4 µM); in the experiment with Enterococcus faecium, 1 µg/mL (≈ 2.79 µM).
As to `CN[C@H](CC(C)C)C(=O)N[C@H]1C(=O)N[C@@H](CC(N)=O)C(=O)N[C@H]2C(=O)N[C@H]3C(=O)N[C@H](C(=O)N[C@H](C(=O)O)c4cc(O)cc(O)c4-c4cc3ccc4O)[C@H](O)c3ccc(c(Cl)c3)Oc3cc2cc(c3O[C@@H]2O[C@H](CO)[C@@H](O)[C@H](O)[C@H]2O[C@H]2C[C@](C)(N)[C@H](O)[C@H](C)O2)Oc2ccc(cc2Cl)[C@H]1O` [VANCOMYCIN], the MIC against Enterococcus faecalis [1] was 2 µg/mL (≈ 1.38 µM); in the experiment on Enterococcus faecalis [2], 1 µg/mL (≈ 0.69 µM); in the experiment with Streptococcus pyogenes [10], 0.12 µg/mL (≈ 0.0828 µM); with Enterococcus faecium, over 32 µg/mL.

Values taken from ChEMBL document CHEMBL1136089, “Synthesis and in vitro activity of new methylenepiperidinyl and methylenepyrrolidinyl oxazolidinone antibacterial agents” (Bioorg Med Chem Lett, 2003).
